Assay results as given in ChEMBL document CHEMBL4038321, “Design, Synthesis, and Pharmacokinetics of a Bone-Targeting Dual-Action Prodrug for the Treatment of Osteoporosis” (J Med Chem, 2017).

How the values were obtained:
[1] = system: Liver; assay: Drug uptake in Sprague-Dawley rat liver at 8.9 uCi, iv administered as bolus dose after 14 days; assay type: ADME, organism-based; conditions: in vivo, 336 h
Outline: (§1)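 Female Sprague Dawley rats, about 13 weeks old, in five groups of three. Single IV tail-vein bolus of mixed 3H-conjugate (8.90 µCi/rat) and 14C-conjugate (1.77 µCi/rat), total dose 5.0 mg/kg. Vehicle was 10% Poloxamer 188, brought to pH 8.0 with NaHCO3, then diluted with an equal volume of PBS. Groups were killed at 6 h, 1, 7, 14 and 28 days. Tissues and femurs were incinerated in a biological oxidizer. Values are % of administered dose, with skeleton taken as 8% of body weight, averaged over three rats.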

[2] = system: Rattus norvegicus; assay: Toxicity in Sprague-Dawley rat assessed as behavioral change at 8.9 uCi, iv administered as bolus dose after 28 dyas; assay type: organism-based; conditions: in vivo
Outline: (§2)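 Same dual-label study: female Sprague Dawley rats got one IV tail-vein bolus of [3H] (8.90 µCi) plus [14C] (1.77 µCi) conjugate, total 5.0 mg/kg, in Poloxamer 188/PBS vehicle at pH 8.0. Groups of three were sacrificed up to 28 days after dosing.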

[3] = system: Serum; assay: Drug metabolism in rat serum assessed as tritium label liberation preincubated with bovine bone powder followed by rat serum addition measured after 24 hrs; assay type: ADME, cell-free
Outline: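 Tritium-labelled conjugate first bound to bovine bone powder for 30 min in buffer. The powder was filtered, resuspended and incubated in fresh rat serum. Buffer and inactivated serum were run alongside. Tritium liberated after 24 h was measured.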

[4] = system: Spleen; assay: Drug uptake in Sprague-Dawley rat spleen at 8.9 uCi, iv administered as bolus dose after 6 hrs; assay type: ADME, organism-based; conditions: in vivo
Outline: (§3)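 Female Sprague Dawley rats, about 13 weeks old on arrival, in five groups of three. Single IV tail-vein bolus of mixed [3H]- and [14C]-labelled conjugate (8.90 and 1.77 µCi/rat), total 5.0 mg/kg. Vehicle was 10% Poloxamer 188 adjusted to pH 8.0 with NaHCO3, then diluted with an equal volume of PBS. Groups killed at 6 h, 1, 7, 14 and 28 days. Spleen radioactivity measured by oxidizer incineration and reported as percent of administered dose, averaged over three rats.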

[5] = system: Liver; assay: Drug uptake in Sprague-Dawley rat liver at 8.9 uCi, iv administered as bolus dose after 1 day; assay type: ADME, organism-based; conditions: in vivo, 24 h; outline: as §1
[6] = system: Spleen; assay: Drug uptake in Sprague-Dawley rat spleen at 8.9 uCi, iv administered as bolus dose after 7 days; assay type: ADME, organism-based; conditions: in vivo, 168 h; outline: as §3
[7] = system: Kidney; assay: Drug uptake in Sprague-Dawley rat kidney at 8.9 uCi, iv administered as bolus dose after 14 days; assay type: ADME, organism-based; conditions: in vivo, 336 h; outline: as §1
[8] = system: Plasma; assay: Drug metabolism in rat plasma assessed as tritium label liberation preincubated with rat plasma followed by bovine bone powder addition measured after 4 hrs; assay type: ADME, cell-free
Outline: (§4)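 Tritium-labelled conjugate incubated in rat plasma at 37 °C. At fixed times the incubate was stirred with bovine bone powder to adsorb intact conjugate and any cleaved bisphosphonate. Unbound radioactivity in the supernatant was then counted as liberated label.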

[9] = system: Kidney; assay: Drug uptake in Sprague-Dawley rat kidney at 8.9 uCi, iv administered as bolus dose after 28 days; assay type: ADME, organism-based; conditions: in vivo, 672 h; outline: as §1
[10] = system: Spleen; assay: Drug uptake in Sprague-Dawley rat spleen at 8.9 uCi, iv administered as bolus dose after 1 day; assay type: ADME, organism-based; conditions: in vivo, 24 h; outline: as §3
[11] = system: Bone; assay: Drug uptake in Sprague-Dawley rat bone at 8.9 uCi, iv administered as bolus dose after 1 day; assay type: ADME, organism-based, Bone element; conditions: in vivo, 24 h; outline: as §1
[12] = system: Liver; assay: Drug uptake in Sprague-Dawley rat liver at 8.9 uCi, iv administered as bolus dose after 6 hrs; assay type: ADME, organism-based; conditions: in vivo; outline: as §1
[13] = system: Rattus norvegicus; assay: Toxicity in Sprague-Dawley rat at 31 uCi, iv administered via tail vein after 6 hrs; assay type: organism-based; conditions: in vivo
Outline: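 Three female Sprague Dawley rats, about 23 weeks old on arrival, received an IV tail-vein injection of 5 mg/kg conjugate with 31.0 µCi [3H] per rat. Vehicle was 10% Poloxamer 188 adjusted to pH 8.0 with NaHCO3 and diluted 1:1 with PBS. Tolerability was observed over 6 h with blood sampling, and the study ended at 6 h.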

[14] = system: Brain; assay: Drug uptake in Sprague-Dawley rat brain at 8.9 uCi, iv administered as bolus dose after 1 day; assay type: ADME, organism-based; conditions: in vivo, 24 h; outline: as §1
[15] = system: Heart; assay: Drug uptake in Sprague-Dawley rat heart at 8.9 uCi, iv administered as bolus dose after 7 days; assay type: ADME, organism-based; conditions: in vivo, 168 h; outline: as §1
[16] = system: Rattus norvegicus; assay: Toxicity in Sprague-Dawley rat assessed as unusual reaction at 8.9 uCi, iv administered as bolus dose after 28 dyas; assay type: organism-based; conditions: in vivo; outline: as §2
[17] = system: Brain; assay: Drug uptake in Sprague-Dawley rat brain at 8.9 uCi, iv administered as bolus dose after 6 hrs; assay type: ADME, organism-based; conditions: in vivo; outline: as §1
[18] = system: Plasma; assay: Drug metabolism in rat plasma assessed as tritium label liberation preincubated with rat plasma followed by bovine bone powder addition measured after 24 hrs; assay type: ADME, cell-free; outline: as §4
[19] = system: Spleen; assay: Drug uptake in Sprague-Dawley rat spleen at 8.9 uCi, iv administered as bolus dose after 14 days; assay type: ADME, organism-based; conditions: in vivo, 336 h; outline: as §3
[20] = system: Liver; assay: Drug uptake in Sprague-Dawley rat liver at 8.9 uCi, iv administered as bolus dose after 28 days; assay type: ADME, organism-based; conditions: in vivo, 672 h; outline: as §1
[21] = system: Plasma; assay: Drug metabolism in rat plasma assessed as tritium label liberation preincubated with rat plasma followed by bovine bone powder addition measured after 30 mins; assay type: ADME, cell-free; conditions: 0.5 h; outline: as §4
[22] = system: Kidney; assay: Drug uptake in Sprague-Dawley rat kidney at 8.9 uCi, iv administered as bolus dose after 1 day; assay type: ADME, organism-based; conditions: in vivo, 24 h; outline: as §1
[23] = system: Heart; assay: Drug uptake in Sprague-Dawley rat heart at 8.9 uCi, iv administered as bolus dose after 6 hrs; assay type: ADME, organism-based; conditions: in vivo; outline: as §1
[24] = system: Kidney; assay: Drug uptake in Sprague-Dawley rat kidney at 8.9 uCi, iv administered as bolus dose after 7 days; assay type: ADME, organism-based; conditions: in vivo, 168 h; outline: as §1
[25] = Drug metabolism in rat plasma at 100 uM measured after 24 hrs by HPLC analysis; assay type: ADME, cell-free; conditions: read-out: Drug metabolism
Outline: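 Conjugate incubated in rat plasma at 37 °C for 24 h and compared with inactivated control plasma. Aliquots were taken at 0, 1, 2, 4 and 24 h and quenched with methanol containing 1.0 M HCl, then centrifuged. Remaining conjugate in the supernatant was quantified by reverse-phase HPLC with UV detection at 254 nm.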

[26] = system: Bone; assay: Drug uptake in Sprague-Dawley rat bone at 8.9 uCi, iv administered as bolus dose after 28 days; assay type: ADME, organism-based, Bone element; conditions: in vivo, 672 h; outline: as §1
[27] = system: Bone; assay: Drug uptake in Sprague-Dawley rat bone at 8.9 uCi, iv administered as bolus dose after 7 days; assay type: ADME, organism-based, Bone element; conditions: in vivo, 168 h; outline: as §1
[28] = system: Kidney; assay: Drug uptake in Sprague-Dawley rat kidney at 8.9 uCi, iv administered as bolus dose after 6 hrs; assay type: ADME, organism-based; conditions: in vivo; outline: as §1
[29] = system: Bone; assay: Drug uptake in Sprague-Dawley rat bone at 8.9 uCi, iv administered as bolus dose after 14 days; assay type: ADME, organism-based, Bone element; conditions: in vivo, 336 h; outline: as §1
[30] = system: Bone; assay: Drug uptake in Sprague-Dawley rat bone at 8.9 uCi, iv administered as bolus dose after 6 hrs; assay type: ADME, organism-based, Bone element; conditions: in vivo; outline: as §1
[31] = system: Liver; assay: Drug uptake in Sprague-Dawley rat liver at 31 uCi, iv after 6 hrs by scintillation counting method; assay type: ADME, organism-based; conditions: in vivo
Outline: (§5)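 Three female Sprague Dawley rats, about 23 weeks old. IV tail-vein dose of 5 mg/kg 3H-conjugate (31.0 µCi/rat) in 10% Poloxamer 188, pH 8.0 with NaHCO3, diluted 1:1 with PBS. Blood was drawn at 0.5 to 6 h. At 6 h tissues, including long bones, were taken and analysed for radioactivity by oxidation and scintillation counting.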

[32] = system: Bone; assay: Drug uptake in Sprague-Dawley rat bone at 31 uCi, iv after 6 hrs by scintillation counting method; assay type: ADME, organism-based, Bone element; conditions: in vivo; outline: as §5
[33] = system: Liver; assay: Drug uptake in Sprague-Dawley rat liver at 8.9 uCi, iv administered as bolus dose after 7 days; assay type: ADME, organism-based; conditions: in vivo, 168 h; outline: as §1
[34] = system: Spleen; assay: Drug uptake in Sprague-Dawley rat spleen at 8.9 uCi, iv administered as bolus dose after 28 days; assay type: ADME, organism-based; conditions: in vivo, 672 h; outline: as §3
[35] = system: Heart; assay: Drug uptake in Sprague-Dawley rat heart at 8.9 uCi, iv administered as bolus dose after 1 day; assay type: ADME, organism-based; conditions: in vivo, 24 h; outline: as §1

With `[3H]c1ccc(C(F)(F)[C@@H](/C=C/[C@H]2CCC(=O)N2CCCCCCC(=O)OCC)OC(=O)Cc2ccc(COC(=O)N[C@@H](CC(C)C)C(=O)N[C@@H](CCCNC(=N)N)C(=O)Nc3ccc(COC(=O)NCCCC(O)(P(=O)(O)O)P(=O)(O)O)cc3)cc2)cc1` as the molecule, how does the Drug uptake [1] read?
The Drug uptake was 0.3 %ID.

What about the Activity [2] of the same molecule?
The Activity was “Non-Toxic”.

What about the Drug metabolism [3] of the same molecule?
Its Drug metabolism is under 3%.

What about the Drug uptake [4] of the same molecule?
Its Drug uptake is 0.35 %ID.

And the Drug uptake [5]?
Its Drug uptake is 2.33 %ID.

What about the Drug uptake [6] of the same molecule?
The Drug uptake was 0.076 %ID.

What about the Drug uptake [7] of the same molecule?
The Drug uptake was 0.026 %ID.

What about the Drug metabolism [8] of the same molecule?
The Drug metabolism was 44%.

What about the Drug uptake [9] of the same molecule?
The Drug uptake was 0.017 %ID.

And the Drug uptake [10]?
The Drug uptake was 0.22 %ID.

And the Drug uptake [11]?
The Drug uptake was 2.12 %ID.

And the Drug uptake [12]?
The Drug uptake was 8.95 %ID.

What about the Activity [13] of the same molecule?
Its Activity is “Toxic”.

And the Drug uptake [14]?
Its Drug uptake is 0.025 %ID.

And the Drug uptake [15]?
Its Drug uptake is 0.014 %ID.

And the Activity [16]?
Its Activity is “Non-Toxic”.

What about the Drug uptake [17] of the same molecule?
Its Drug uptake is 0.022 %ID.

What about the Drug metabolism [18] of the same molecule?
The Drug metabolism was 53%.

And the Drug uptake [19]?
The Drug uptake was 0.039 %ID.

And the Drug uptake [20]?
Its Drug uptake is 0.08 %ID.

What about the Drug metabolism [21] of the same molecule?
The Drug metabolism was 27%.

And the Drug uptake [22]?
Its Drug uptake is 0.11 %ID.

What about the Drug uptake [23] of the same molecule?
The Drug uptake was 0.025 %ID.

What about the Drug uptake [24] of the same molecule?
The Drug uptake was 0.053 %ID.

What about the metabolised at 24 h, 100 µM [25] of the same molecule?
Its metabolised at 24 h, 100 µM is 55%.

And the Drug uptake [26]?
Its Drug uptake is 0.74 %ID.

And the Drug uptake [27]?
The Drug uptake was 1.3 %ID.

What about the Drug uptake [28] of the same molecule?
The Drug uptake was 0.21 %ID.

And the Drug uptake [29]?
The Drug uptake was 0.8 %ID.

And the Drug uptake [30]?
The Drug uptake was 2.1 %ID.

And the Drug uptake [31]?
Its Drug uptake is “Active”.

And the Drug uptake [32]?
The Drug uptake was 2.5 %ID.

What about the Drug uptake [33] of the same molecule?
The Drug uptake was 0.48 %ID.

And the Drug uptake [34]?
Its Drug uptake is 0.037 %ID.

And the Drug uptake [35]?
The Drug uptake was 0.021 %ID.
